Measured values as given in ChEMBL document CHEMBL3352487, “Synthesis, antibacterial activity, and biological evaluation of formyl hydroxyamino derivatives as novel potent peptide deformylase inhibitors against drug-resistant bacteria” (Eur J Med Chem, 2014).
In brackets after ≈: the same amount, converted by molar mass.

Assays:
[1] = Oral bioavailability in Sprague-Dawley rat at 25 mg/kg; assay type: ADME, organism-based; details: in vivo
Staphylococcus aureus [2] = experiment: Antimicrobial activity against Staphylococcus aureus WCUH29 after 24 hrs by broth microdilution method; assay type: functional; details: WCUH29, 24 h
In short: (§1)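 Broth microdilution following NCCLS M7-A4; ATCC strains and clinical isolates from a provincial hospital.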

[3] = AUC (0 to infinity) in Sprague-Dawley rat at 5 mg/kg, iv; assay type: ADME, organism-based; design: time infinity, dose 5 mg/kg, route intravenous; details: plasma
hERG (KCNH2) [4] = target: T1, hERG (KCNH2) (Homo sapiens, UniProt Q12809); experiment: Inhibition of human ERG at 1 uM
Staphylococcus aureus [5] = experiment: Antimicrobial activity against Staphylococcus aureus OXFORD after 24 hrs by broth microdilution method; assay type: functional
In short: (§2)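 Broth microdilution following NCCLS M7-A4, using ATCC strains and clinical isolates from a provincial hospital.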

[6] = Half life in Sprague-Dawley rat at 25 mg/kg, po; assay type: ADME, organism-based; design: dose 25 mg/kg, route oral; details: in vivo
[7] = test system: Staphylococcus epidermidis; experiment: Antimicrobial activity against Staphylococcus epidermidis after 24 hrs by broth microdilution method; assay type: functional; in short: as §1
Streptococcus pneumoniae [8] = experiment: Antimicrobial activity against Streptococcus pneumoniae 1629 after 24 hrs by broth microdilution method; assay type: functional; details: Streptococcus pneumoniae, 1629, 24 h; in short: as §1
Enterococcus faecalis = experiment: Antimicrobial activity against Enterococcus faecalis Isolate 1 after 24 hrs by broth microdilution method; assay type: functional; details: Isolate 1, 24 h; in short: as §1
hERG (KCNH2) [9] = target: T1, hERG (KCNH2); experiment: Inhibition of human ERG at 10 uM
Haemophilus influenzae [10] = experiment: Antimicrobial activity against AcrA-deficient Haemophilus influenzae H128 after 24 hrs by broth microdilution method; assay type: functional; details: H128, 24 h; in short: as §1
[11] = Mean residence time (0 to t) in Sprague-Dawley rat at 25 mg/kg, po; assay type: ADME, organism-based; design: dose 25 mg/kg, route oral; details: in vivo
Haemophilus influenzae [12] = experiment: Antimicrobial activity against Haemophilus influenzae Q1 after 24 hrs by broth microdilution method; assay type: functional; details: Q1, 24 h; in short: as §1
Streptococcus pneumoniae [13] = experiment: Antimicrobial activity against Streptococcus pneumoniae N1387 after 24 hrs by broth microdilution method; assay type: functional; details: N1387, 24 h; in short: as §1
Escherichia coli [14] = experiment: Antimicrobial activity against Escherichia coli isolate 1 after 24 hrs by broth microdilution method; assay type: functional; details: isolate 1, 24 h; in short: as §1
Staphylococcus aureus [15] = experiment: Antimicrobial activity against methicillin-susceptible Staphylococcus aureus after 24 hrs by broth microdilution method; assay type: functional; in short: as §1
[16] = Cmax in Sprague-Dawley rat at 25 mg/kg, po; assay type: ADME, organism-based; design: dose 25 mg/kg, route oral; details: in vivo
Escherichia coli [17] = experiment: Antimicrobial activity against Escherichia coli isolate 2 after 24 hrs by broth microdilution method; assay type: functional; details: isolate 2, 24 h; in short: as §1
[18] = AUC (0 to infinity) in Sprague-Dawley rat at 25 mg/kg, po; assay type: ADME, organism-based; design: dose 25 mg/kg, route oral, time infinity; details: plasma
Staphylococcus aureus [19] = experiment: Antimicrobial activity against Staphylococcus aureus after 24 hrs by broth microdilution method; assay type: functional; in short: as §1
Streptococcus pyogenes [20] = experiment: Antimicrobial activity against Streptococcus pyogenes 1307006P after 24 hrs by broth microdilution method; assay type: functional; in short: as §1
Staphylococcus aureus [21] = experiment: Antimicrobial activity against methicillin-resistant Staphylococcus aureus after 24 hrs by broth microdilution method; assay type: functional; in short: as §2
Haemophilus influenzae [22] = experiment: Antimicrobial activity against Haemophilus influenzae H128 after 24 hrs by broth microdilution method; assay type: functional; details: H128, 24 h; in short: as §1
[23] = Clearance in Sprague-Dawley rat at 5 mg/kg, iv; assay type: ADME, organism-based; design: dose 5 mg/kg, route intravenous; details: in vivo
[24] = Tmax in Sprague-Dawley rat at 25 mg/kg, po; assay type: ADME, organism-based; design: dose 25 mg/kg, route oral; details: in vivo
[25] = Volume of distribution at steady state in Sprague-Dawley rat at 5 mg/kg, iv; assay type: ADME, organism-based; design: dose 5 mg/kg, route intravenous; details: in vivo, read-out: Vdss
[26] = AUC (0 to t) in Sprague-Dawley rat at 25 mg/kg, po; assay type: ADME, organism-based; design: dose 25 mg/kg, route oral; details: plasma
Streptococcus pyogenes [27] = experiment: Antimicrobial activity against Streptococcus pyogenes 1308007P after 24 hrs by broth microdilution method; assay type: functional; in short: as §1
Enterococcus faecium = experiment: Antimicrobial activity against Enterococcus faecium X7501 after 24 hrs by broth microdilution method; assay type: functional; details: X7501, 24 h; in short: as §1
[28] = AUC (0 to t) in Sprague-Dawley rat at 5 mg/kg, iv; assay type: ADME, organism-based; design: dose 5 mg/kg, route intravenous; details: plasma
[29] = Half life in Sprague-Dawley rat at 5 mg/kg, iv; assay type: ADME, organism-based; design: dose 5 mg/kg, route intravenous; details: in vivo
Streptococcus pneumoniae [30] = experiment: Antimicrobial activity against Streptococcus pneumoniae ERY2 after 24 hrs by broth microdilution method; assay type: functional; details: ERY2, 24 h; in short: as §1
Escherichia coli [31] = experiment: Antimicrobial activity against Escherichia coli isolate 3 after 24 hrs by broth microdilution method; assay type: functional; details: isolate 3, 24 h; in short: as §1
Moraxella catarrhalis = experiment: Antimicrobial activity against Moraxella catarrhalis 1502 after 24 hrs by broth microdilution method; assay type: functional; details: Moraxella catarrhalis, 1502, 24 h; in short: as §1
[32] = Mean residence time (0 to t) in Sprague-Dawley rat at 5 mg/kg, iv; assay type: ADME, organism-based; design: dose 5 mg/kg, route intravenous; details: in vivo

T1 sequence (Q12809 whole entry): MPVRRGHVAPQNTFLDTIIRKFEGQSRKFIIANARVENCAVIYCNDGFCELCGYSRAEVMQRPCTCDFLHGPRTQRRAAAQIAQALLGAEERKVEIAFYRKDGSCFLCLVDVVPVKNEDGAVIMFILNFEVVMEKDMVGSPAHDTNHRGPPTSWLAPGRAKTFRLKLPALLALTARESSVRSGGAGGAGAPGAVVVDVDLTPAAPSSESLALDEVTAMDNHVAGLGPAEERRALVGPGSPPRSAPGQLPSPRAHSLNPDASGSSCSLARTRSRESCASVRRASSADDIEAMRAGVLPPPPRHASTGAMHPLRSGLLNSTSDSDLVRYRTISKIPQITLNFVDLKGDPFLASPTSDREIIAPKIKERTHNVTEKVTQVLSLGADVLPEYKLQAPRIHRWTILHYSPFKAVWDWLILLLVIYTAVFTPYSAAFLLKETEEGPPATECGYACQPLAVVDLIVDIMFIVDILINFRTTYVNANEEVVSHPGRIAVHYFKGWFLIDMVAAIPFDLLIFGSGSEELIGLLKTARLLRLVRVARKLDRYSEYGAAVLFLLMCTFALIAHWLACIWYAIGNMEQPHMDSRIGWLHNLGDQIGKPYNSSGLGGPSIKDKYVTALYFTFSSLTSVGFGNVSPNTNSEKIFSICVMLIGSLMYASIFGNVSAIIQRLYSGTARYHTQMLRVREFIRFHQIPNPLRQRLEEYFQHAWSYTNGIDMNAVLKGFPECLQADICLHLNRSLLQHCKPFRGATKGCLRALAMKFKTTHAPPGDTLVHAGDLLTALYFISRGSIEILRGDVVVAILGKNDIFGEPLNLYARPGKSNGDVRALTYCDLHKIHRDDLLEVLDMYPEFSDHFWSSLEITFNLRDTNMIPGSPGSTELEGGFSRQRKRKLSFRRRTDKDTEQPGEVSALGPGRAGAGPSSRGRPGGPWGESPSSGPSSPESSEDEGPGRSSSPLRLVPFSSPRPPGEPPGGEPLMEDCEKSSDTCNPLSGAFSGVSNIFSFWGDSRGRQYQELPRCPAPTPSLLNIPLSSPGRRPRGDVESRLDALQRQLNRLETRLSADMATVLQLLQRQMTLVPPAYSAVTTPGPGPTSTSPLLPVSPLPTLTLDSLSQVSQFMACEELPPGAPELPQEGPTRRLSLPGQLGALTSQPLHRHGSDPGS

## O=CN(O)C[C@@H](CC1CCCC1)C(=O)N1CC=C[C@H]1C(=O)Nc1ccc(F)c[n+]1[O-]
[1]
  bioavailability: 22.4%
Staphylococcus aureus [2]
  MIC: 0.125 µg/mL (≈ 0.297 µM)
[3]
  AUC(0-inf): 1620 ng·h/mL
hERG (KCNH2) [4]
  inhibition at 1 µM: 1.15%
Staphylococcus aureus [5]
  MIC: 0.5 µg/mL (≈ 1.19 µM)
[6]
  half-life: 155 min
[7]
  MIC: 0.25 µg/mL (≈ 0.595 µM)
Streptococcus pneumoniae [8]
  MIC: 0.5 µg/mL (≈ 1.19 µM)
Enterococcus faecalis
  MIC: 2 µg/mL (≈ 4.76 µM)
hERG (KCNH2) [9]
  inhibition at 10 µM: 0.89%
Haemophilus influenzae [10]
  MIC: ≤ 0.06 µg/mL
[11]
  MRT last: 121 min
Haemophilus influenzae [12]
  MIC: 1 µg/mL (≈ 2.38 µM)
Streptococcus pneumoniae [13]
  MIC: 0.125 µg/mL (≈ 0.297 µM)
Escherichia coli [14]
  MIC: 64 µg/mL (≈ 152 µM)
Staphylococcus aureus [15]
  MIC: 0.5 µg/mL (≈ 1.19 µM)
[16]
  Cmax: 956 ng/mL
Escherichia coli [17]
  MIC: 32 µg/mL (≈ 76.1 µM)
[18]
  AUC(0-inf): 1810 ng·h/mL
Staphylococcus aureus [19]
  MIC: 0.25 µg/mL (≈ 0.595 µM)
Streptococcus pyogenes [20]
  MIC: 0.25 µg/mL (≈ 0.595 µM)
Staphylococcus aureus [21]
  MIC: 0.25 µg/mL (≈ 0.595 µM)
Haemophilus influenzae [22]
  MIC: 2 µg/mL (≈ 4.76 µM)
[23]
  clearance: 51.7 mL/min/kg
[24]
  Tmax: 22.5 min
[25]
  Vd: 1.6 L/kg
[26]
  AUC(0-t): 1630 ng·h/mL
Streptococcus pyogenes [27]
  MIC: 0.5 µg/mL (≈ 1.19 µM)
Enterococcus faecium
  MIC: 1 µg/mL (≈ 2.38 µM)
[28]
  AUC(0-t): 1610 ng·h/mL
[29]
  half-life: 48.4 min
Streptococcus pneumoniae [30]
  MIC: 0.25 µg/mL (≈ 0.595 µM)
Escherichia coli [31]
  MIC: 64 µg/mL (≈ 152 µM)
Moraxella catarrhalis
  MIC: ≤ 0.06 µg/mL
[32]
  MRT last: 30.2 min
